Source: ChEMBL document CHEMBL3286267, “Discovery of MK-4409, a Novel Oxazole FAAH Inhibitor for the Treatment of Inflammatory and Neuropathic Pain” (ACS Med Chem Lett, 2014)
Converted amounts (≈) assume the structure as drawn. The source made the active and inactive calls. The calls are words filed in the database; no cut-off is given here.

Tests used:
Rattus norvegicus [1] = test: Analgesic activity in Sprague-Dawley rat complete Freund's adjuvant-induced inflammatory pain model assessed as reversal of mechanical allodynia at 2 mg/kg/day, ip measured up to 5 days; type: functional, organism-based
How it was run: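 Inflammatory pain induced in rats by intraplantar injection of complete Freund's adjuvant into the hind paws. Mechanical allodynia was followed under a chronic repeated-dosing paradigm across several days to check for loss of antinociception (tachyphylaxis).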

Rattus norvegicus [2] = test: Analgesic activity in Sprague-Dawley rat complete Freund's adjuvant-induced inflammatory pain model assessed as reversal of mechanical allodynia at 10 mg/kg, po single dose measured after 1 hr; type: functional
How it was run: (§1)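 Inflammatory pain induced in rats by intraplantar injection of complete Freund's adjuvant into the hind paw. Mechanical allodynia was assessed at 1 and 3 h after a single oral dose. For each rat, percent reversal = (postdose – predose)/(preinjury – predose), averaged over n = 6.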

Rattus norvegicus [3] = test: Dose normalized AUC in rat at 1 mg/kg, iv and 1 to 2 mg/kg, po; type: ADME, organism-based; settings: in vivo
How it was run: (§2)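 Rat PK given 1 mg/kg iv in DMSO/PEG400/H2O 20/60/20 and 2 mg/kg po in either Imwitor/Tween 1/1 or PEG400/Tween80/H2O 40/10/50. Half-life, clearance, volume of distribution, dose-normalized AUC (AUCN) and oral bioavailability were derived.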

Rattus norvegicus [4] = test: Analgesic activity in Sprague-Dawley rat complete Freund's adjuvant-induced inflammatory pain model assessed as reversal of mechanical allodynia at 30 mg/kg, po single dose measured after 3 hrs; type: functional; how it was run: as §1
[5] = Clearance in rat at 1 mg/kg, iv and 1 to 2 mg/kg, po; type: ADME, organism-based; settings: in vivo; how it was run: as §2
[6] = Volume of distribution at steady state in rat at 1 mg/kg, iv and 1 to 2 mg/kg, po; type: ADME, organism-based; settings: in vivo, read-out: Vdss; how it was run: as §2
Rattus norvegicus [7] = test: Analgesic activity in Sprague-Dawley rat complete Freund's adjuvant-induced inflammatory pain model assessed as reversal of mechanical allodynia at 10 mg/kg, po single dose measured after 3 hrs; type: functional; how it was run: as §1
[8] = Inhibition of human vesicular monoamine transporter
How it was run: (§3)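 In vitro assays, with values reported as the average of at least three duplicates.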

[9] = molecular target: T1, Fatty-acid amide hydrolase 1 (Rattus norvegicus, UniProt P97612); test: Inhibition of rat FAAH lysate using AMCAA as substrate by fluorescence assay; how it was run: as §3
T1 sequence (P97612 whole entry): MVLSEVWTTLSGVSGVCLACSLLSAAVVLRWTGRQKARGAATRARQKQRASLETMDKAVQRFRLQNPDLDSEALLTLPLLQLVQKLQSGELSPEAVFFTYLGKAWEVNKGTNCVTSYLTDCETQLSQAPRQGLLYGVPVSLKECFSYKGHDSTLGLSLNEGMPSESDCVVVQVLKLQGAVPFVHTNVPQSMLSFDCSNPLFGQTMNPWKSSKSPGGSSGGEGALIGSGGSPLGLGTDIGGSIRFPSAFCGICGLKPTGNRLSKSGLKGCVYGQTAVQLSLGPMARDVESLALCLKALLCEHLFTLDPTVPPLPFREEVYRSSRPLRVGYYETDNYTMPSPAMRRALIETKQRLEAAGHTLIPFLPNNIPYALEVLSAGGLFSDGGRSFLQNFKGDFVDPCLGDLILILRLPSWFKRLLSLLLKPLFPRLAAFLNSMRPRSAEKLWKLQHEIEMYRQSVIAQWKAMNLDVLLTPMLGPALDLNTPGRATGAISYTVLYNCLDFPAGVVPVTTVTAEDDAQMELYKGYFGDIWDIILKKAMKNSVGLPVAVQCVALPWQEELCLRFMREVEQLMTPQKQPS

[10] = molecular target: Voltage-gated inwardly rectifying potassium channel KCNH2 (Homo sapiens, UniProt Q12809); test: Displacement of [35S]MK-499 from human ERG
Sequence of Voltage-gated inwardly rectifying potassium channel KCNH2 (Q12809 whole entry): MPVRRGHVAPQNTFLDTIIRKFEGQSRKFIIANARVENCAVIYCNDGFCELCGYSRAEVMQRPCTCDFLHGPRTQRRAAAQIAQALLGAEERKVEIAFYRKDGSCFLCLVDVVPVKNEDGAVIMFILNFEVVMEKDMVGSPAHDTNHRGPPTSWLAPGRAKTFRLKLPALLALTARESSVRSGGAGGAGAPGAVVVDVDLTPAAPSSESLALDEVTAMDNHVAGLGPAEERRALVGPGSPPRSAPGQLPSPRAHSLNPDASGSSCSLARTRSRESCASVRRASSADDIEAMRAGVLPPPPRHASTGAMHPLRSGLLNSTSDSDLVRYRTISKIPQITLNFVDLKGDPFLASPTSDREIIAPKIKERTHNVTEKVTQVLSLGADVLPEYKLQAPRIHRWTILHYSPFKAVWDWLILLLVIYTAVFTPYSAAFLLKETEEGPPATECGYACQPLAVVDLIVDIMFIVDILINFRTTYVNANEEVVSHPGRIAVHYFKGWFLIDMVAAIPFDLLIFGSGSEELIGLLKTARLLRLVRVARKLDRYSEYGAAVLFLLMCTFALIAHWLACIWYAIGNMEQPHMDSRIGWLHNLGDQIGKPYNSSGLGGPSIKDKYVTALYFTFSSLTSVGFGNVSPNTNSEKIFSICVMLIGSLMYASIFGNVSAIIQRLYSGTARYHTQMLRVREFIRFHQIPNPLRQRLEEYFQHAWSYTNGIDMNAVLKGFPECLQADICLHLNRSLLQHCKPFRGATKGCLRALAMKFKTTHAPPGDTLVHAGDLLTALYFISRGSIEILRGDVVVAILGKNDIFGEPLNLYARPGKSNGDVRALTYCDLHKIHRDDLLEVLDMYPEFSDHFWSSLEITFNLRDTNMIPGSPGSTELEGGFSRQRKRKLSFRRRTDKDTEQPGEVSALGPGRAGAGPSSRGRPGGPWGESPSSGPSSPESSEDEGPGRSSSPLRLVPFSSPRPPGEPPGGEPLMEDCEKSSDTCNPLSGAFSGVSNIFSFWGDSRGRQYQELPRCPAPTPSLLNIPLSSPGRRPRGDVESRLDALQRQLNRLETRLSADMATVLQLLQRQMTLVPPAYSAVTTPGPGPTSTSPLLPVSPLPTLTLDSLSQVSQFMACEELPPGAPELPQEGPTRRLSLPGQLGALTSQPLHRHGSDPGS
How it was run: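 hERG K+ channel binding assay measuring displacement of the radiolabelled channel blocker [35S]MK-499. Values are averages of at least three duplicates.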

[11] = Half life in rat at 1 mg/kg, iv and 1 to 2 mg/kg, po; type: ADME, organism-based; settings: in vivo; how it was run: as §2
[12] = Bioavailability in rat at 1 mg/kg, iv and 1 to 2 mg/kg, po; type: ADME, organism-based; settings: in vivo; how it was run: as §2
Rattus norvegicus [13] = test: Analgesic activity in Sprague-Dawley rat complete Freund's adjuvant-induced inflammatory pain model assessed as reversal of mechanical allodynia at 30 mg/kg, po single dose measured after 1 hr; type: functional; how it was run: as §1
[14] = molecular target: T2, Fatty-acid amide hydrolase 1 (Homo sapiens, UniProt O00519); test: Inhibition of human FAAH lysate using AMCAA as substrate by fluorescence assay; how it was run: as §3
T2 sequence (O00519 whole entry): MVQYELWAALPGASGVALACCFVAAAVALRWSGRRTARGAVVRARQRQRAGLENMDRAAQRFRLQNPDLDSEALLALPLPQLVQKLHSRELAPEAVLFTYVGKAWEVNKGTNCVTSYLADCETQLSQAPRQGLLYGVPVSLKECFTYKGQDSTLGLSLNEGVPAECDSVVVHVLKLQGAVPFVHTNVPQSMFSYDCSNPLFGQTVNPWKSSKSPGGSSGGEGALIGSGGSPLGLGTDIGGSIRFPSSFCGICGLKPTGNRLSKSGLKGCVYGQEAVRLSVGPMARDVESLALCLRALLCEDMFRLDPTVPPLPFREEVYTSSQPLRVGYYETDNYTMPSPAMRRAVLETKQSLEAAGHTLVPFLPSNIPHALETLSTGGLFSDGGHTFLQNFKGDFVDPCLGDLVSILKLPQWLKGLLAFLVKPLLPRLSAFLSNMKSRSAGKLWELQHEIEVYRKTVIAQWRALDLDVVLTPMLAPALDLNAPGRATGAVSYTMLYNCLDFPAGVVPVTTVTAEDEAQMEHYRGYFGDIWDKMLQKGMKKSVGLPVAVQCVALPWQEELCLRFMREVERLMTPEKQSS

[15] = Clearance in rat at 1 mg/kg, iv and 2 mg/kg, po; type: ADME, organism-based; settings: in vivo; how it was run: as §2
[16] = Half life in rat at 1 mg/kg, iv and 2 mg/kg, po; type: ADME, organism-based; settings: in vivo; how it was run: as §2
[17] = Bioavailability in rat at 1 mg/kg, iv and 2 mg/kg, po; type: ADME, organism-based; settings: in vivo; how it was run: as §2
Rattus norvegicus [18] = test: Dose normalized AUC in rat at 1 mg/kg, iv and 2 mg/kg, po; type: ADME, organism-based; settings: in vivo; how it was run: as §2
[19] = Solubility in fasted state simulated intestinal fluid; type: ADME
[20] = Volume of distribution at steady state in rat at 1 mg/kg, iv and 2 mg/kg, po; type: ADME, organism-based; settings: in vivo, read-out: Vdss; how it was run: as §2

Compound | Activity (Rattus norvegicus [2]) [%] | Activity (Rattus norvegicus [4]) [%] | Activity (Rattus norvegicus [7]) [%] | EC50 [8] [nM] | IC50 [9] [nM] | Ki [10] [nM] | Activity (Rattus norvegicus [13]) [%] | IC50 [14] [nM] | also measured
Cc1c(C(=O)c2cccc3ccccc23)c2cccc3c2n1[C@H](CN1CCOCC1)CO3 | – | – | – | – | – | – | – | – | Activity (Rattus norvegicus [1]): inactive
CC(C)(O)c1cnc(-c2nn(-c3ccc(F)cc3)cc2Sc2ccc(Cl)cc2)cn1 | 42 | 40 | 38 | 1160 | 10 | 740 | 58 | 32 | AUC/dose (Rattus norvegicus [3]): 1.07 µM·kg·h/mg; clearance [5]: 33.8 mL/min/kg; Vd [6]: 15.8 L/kg; half-life [11]: 4.9 h; bioavailability [12]: 96%
Clc1ccc(Sc2cn(-c3cccnc3)nc2-c2ccc(-c3ncon3)cc2)cc1 | – | 62 | – | 137 | 4.8 | 5210 | 49 | 13 | clearance [15]: 34 mL/min/kg; half-life [16]: 2.57 h; bioavailability [17]: 35%; AUC/dose (Rattus norvegicus [18]): 0.39 µM·kg·h/mg; solubility [19]: 27 µg/mL (≈ 62.5 µM); Vd [20]: 7.8 L/kg
CS(=O)(=O)c1ccc(-c2nc(-c3ccc(F)cc3)oc2Sc2ccc(Cl)cn2)cc1 | 46 | – | 44 | 14000 | 21 | 2500 | – | – | –
Clc1ccc(Sc2cn(-c3ccccc3)nc2-c2ccc3c(c2)OCCO3)cc1 | – | – | – | – | 8 | > 30000 | – | 27 | –
